This is an account of results in article PMC7610535 (Nature chemical biology, 2020).

For one assay, the system named is MV4-11 cells. Briefly: Quantitative SILAC mass spectrometry: relative protein abundance in MV4-11 cells. The conditions noted are these: 0.1 µM. Type of assay: cell-based, human.
For another assay, the system named is AURORA-A mRNA. In words: Quantitative real-time PCR of AURORA-A mRNA in MV4-11 cells. In kind it is cell-based, human. The note with it: 0.1 µM. A digest of the protocol:
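MV4-11 cells were exposed for 6 h, and RNA and protein were isolated in parallel. AURORA-A mRNA was measured by RT-qPCR and normalised to DMSO-treated control cells; bars are means of technical replicates.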
On the technique in general: Quantitative PCR measures a nucleic acid by following its amplification.

The target in assay [1] is T1, AURORA-A (Homo sapiens, UniProt O14965).
T1 sequence (O14965 1-403): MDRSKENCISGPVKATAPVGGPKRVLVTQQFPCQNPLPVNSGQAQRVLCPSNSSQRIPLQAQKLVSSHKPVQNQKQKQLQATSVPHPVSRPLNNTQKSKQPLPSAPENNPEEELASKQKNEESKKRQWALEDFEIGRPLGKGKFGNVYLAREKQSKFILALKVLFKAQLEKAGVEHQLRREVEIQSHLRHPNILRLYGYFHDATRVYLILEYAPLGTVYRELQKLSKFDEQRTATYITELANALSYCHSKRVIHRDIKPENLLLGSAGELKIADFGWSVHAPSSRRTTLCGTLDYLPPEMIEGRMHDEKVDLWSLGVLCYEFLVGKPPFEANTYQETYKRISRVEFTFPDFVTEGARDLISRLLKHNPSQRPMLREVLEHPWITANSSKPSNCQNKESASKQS
In words: HiBiT assay: AURORA-A levels based on luciferase measurements in MV4-11 cells. Type of assay: cell-based. A digest of the protocol: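 HiBiT-tagged wild-type or mutant AURORA-A was expressed stably in MV4-11 cells (infected twice, 24 h apart, selected 72 h after infection). Cells were exposed to serial dilutions of the test compound for 6 h and lysed with lytic detection reagent containing the LgBiT fragment. Luminescence was then read. DC50 and DCmax were derived from the concentration–response data.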
(The HiBiT peptide binds its large partner to form an active luciferase.)

In assay [2] the target is T1, AURORA-A. Briefly: Immunoblot of AURORA-A in U2OS, HLE and IMR5 cells. Type of assay: cell-based. The note with it: HLE and IMR5 cell lines. A digest of the protocol:
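U2OS and HLE cells were exposed to a range of concentrations for 6 h. IMR5 cells were exposed for 6 h, or at 1 µM alongside siRNA knockdown of AURORA-A/B. Lysis was in RIPA buffer for 20 min at 4 °C, and protein was quantified by BCA. Samples were separated by Bis-Tris PAGE, blotted onto PVDF, blocked in 5% milk/TBS-T and probed overnight at 4 °C.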

Some results are limits rather than exact numbers.

As to `COc1cc(Nc2ncc3c(n2)-c2ccc(Cl)cc2C(c2c(F)cccc2OC)=NC3)ccc1C(=O)NCCOCCOCCNC(=O)COc1cccc2c1C(=O)N(C1CCC(=O)NC1=O)C2=O` (stereo not drawn) [JB170], the “destabilization of CEREBLON neosubstrates (GSPT1, CSNK1A1, ZFP91, IZKF1/3)” value in the assay with MV4-11 cells (6 hours) is reported as “none was destabilized”. In the assay with MV4-11 cells (6 hours, 4,259 proteins, including AURORA-B), the “depletion of other proteins (p<0.05, log2FC<-1)” value is “no additional protein was depleted”. For the same compound, the “AURORA-A mRNA levels” value in the assay on AURORA-A mRNA is “not reduced”. On AURORA-A [1] (HiBiT-AURORA-A, 6 hours), the “concentration of maximal depletion of AURORA-A (DCmax)” value stood at 300 nM. Further, the “concentrations ineffective in depleting AURORA-A (Hook effect)” value on AURORA-A [1] (immunoblot and luminescence assays) is recorded as at least 10 µM. Also, the “AURORA-A depletion (in words)” value on AURORA-A [2] is listed as “rapid AURORA-A depletion in all cases”.
